A selection: hits, their analogues and other compounds. The true share with any hit is near 3.5%.
RGS4 block = human RGS4 inhibition; 310,000 compounds, 0.45% hits; HEK293 M3R/RGS4 inducible, Fluo-4 calcium flux; active compounds read high; triggered by carbachol at its EC20; P49798; AID 463165; B-score at 10 µM;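 active = B-score, a plate-corrected calcium signal, over three deviations above library mean, with baseline fluorescence within five deviations of library mean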;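 also: RGS4 expression induced by doxycycline in cells with stable M3 receptor; B-score is computed from the integrated fluorescence ratio over baseline after carbachol; higher B-score means a larger calcium signal and so more RGS4 inhibition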
Target sequence (P49798 whole entry, looked up): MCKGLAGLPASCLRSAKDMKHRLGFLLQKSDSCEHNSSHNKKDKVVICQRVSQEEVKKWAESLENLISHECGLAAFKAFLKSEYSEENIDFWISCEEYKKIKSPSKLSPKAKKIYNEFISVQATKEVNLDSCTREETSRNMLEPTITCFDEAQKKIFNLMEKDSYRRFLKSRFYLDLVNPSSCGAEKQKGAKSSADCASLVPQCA
MrgX1 antag = antagonists of human MrgX1 receptor. Q96LB2. B-score at 10 µM. AID 588676. 310,000 compounds, 1.3% hits. MRGX1-HEK293 calcium flux, Fluo-4, BAM8-22 antagonism; active compounds read low;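 active = calcium-response B-score plate-corrected more than 3 library SD below zero, starting fluorescence within 5 deviations, no agonist response on first addition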;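 also: peak minus trough fluorescence over baseline after final BAM8-22 challenge near maximal dose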
Target sequence (Q96LB2 whole entry, looked up): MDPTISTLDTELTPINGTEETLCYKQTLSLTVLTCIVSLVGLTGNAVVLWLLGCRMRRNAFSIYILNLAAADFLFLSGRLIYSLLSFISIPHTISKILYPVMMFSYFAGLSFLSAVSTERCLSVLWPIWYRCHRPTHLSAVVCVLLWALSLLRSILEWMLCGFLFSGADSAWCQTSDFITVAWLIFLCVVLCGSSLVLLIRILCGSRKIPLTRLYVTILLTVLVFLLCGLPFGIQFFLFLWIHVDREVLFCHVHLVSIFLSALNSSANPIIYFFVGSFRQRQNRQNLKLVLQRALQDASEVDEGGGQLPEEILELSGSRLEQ
RGS4 act = potentiators or activators of RGS4 | HEK293 M3R/inducible RGS4, carbachol calcium flux Fluo4; active compounds read low | B-score at 10 µM | 310,000 compounds, 0.92% hits | AID 463111;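 active = B-score of the integrated calcium signal more than 4 SD below the library mean, with starting fluorescence not abnormally high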;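 also: negative B-score means reduced calcium response which marks RGS4 activation or potentiation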
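Reagent: ECmax carbachol challenge; Test system: M3R-expressing HEK293 line, RGS4 induced by doxycycline; Schedule: overnight RGS4 induction, 30 min dye load 37 °C, 20 min compound RT; Detection: calcium dye Fluo4 fluorescence; Read-out: Agonist-evoked peak-minus-minimum fluorescence over baseline, integrated ratio, B score.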
MrgX1 PAM = human MrgX1 positive allosteric modulation, primary screen. AID 588675. MrgX1-HEK293, Fluo-4 calcium flux, FDSS; active compounds read high. B-score at 10 µM. 310,000 compounds, 0.63% hits;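 active = plate-corrected calcium response at least 3 library SD above typical, normal starting fluorescence, not activating the receptor alone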;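 also: compound read alongside a low EC10 to EC30 dose of BAM8-22 agonist; peak minus trough fluorescence over baseline measured at the second addition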
MrgX1 agonist = human MrgX1 receptor agonism, primary screen | Q96LB2 | MrgX1-HEK293 cells, Fluo-4 calcium fluorescence, agonist mode; active compounds read high | B-score at 10 µM | 310,000 compounds, 0.44% hits | AID 588627;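 active = calcium response B-score plate-corrected fluorescence ratio at least 3 library SD, with starting fluorescence B-score inside 5 SD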
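Material – MrgX1-expressing HEK293 cells · Input – 15,000 cells seeded per well · Dosing – compound as first of three additions · Times – overnight seeding, then 1 h dark dye loading · Measured by – kinetic Fluo-4 NW fluorescence of intracellular calcium · Read-out – B-scored fluorescence response ratio · Benchmarks – positive and negative control wells on each plate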
MrgX1 ant reconf = human MrgX1 receptor antagonism, re-confirmation screen; MrgX1-HEK293, BAM8-22 calcium flux, Fluo-4; active compounds read low; 2,300 compounds, 19% hits; remaining BAM8-22 calcium response % of control (active compounds read low), % at 10 µM; shares compounds with MrgX1 antag;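 active = remaining agonist calcium response no higher than 100% minus 3 SD of agonist-only control wells, with starting fluorescence near control levels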;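 also: agonist BAM8-22 given at a near maximal EC90 to ECmax level; peak minus minimum fluorescence divided by baseline after agonist addition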
HEK293 Ca flux = counter-screen for MrgX1 antagonists: effect in parental HEK293 cells; shares compounds with MrgX1 antag; Fluo-4 calcium fluorescence, FDSS; fluorescence ratio F(max-min)/F0 at 10 µM; 4,000 compounds, 2% hits; AID 624111;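 active = duplicate-averaged calcium fluorescence ratio at least three times the standard deviation of buffer wells, a nonspecific response in parental cells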
HEK293 Ca counter = activity in parental HEK293 cells without MrgX1; shares compounds with MrgX1 antag; parental HEK293 calcium flux, Fluo-4 fluorescence ratio; active compounds read high; fluorescence ratio F(max-min)/F0 at 10 µM; 4,000 compounds, 0.4% hits; AID 624114;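 active = calcium fluorescence ratio, averaged over duplicates, at least 3 SD of the buffer-well ratio, meaning a nonspecific response in receptor-free cells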;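 also: untransfected parental HEK293 lacking MrgX1 used as counterscreen for MrgX1 allosteric activators; fluorescence change taken during the second addition on a kinetic imager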
HEK293 Ca cntr2 = activity in parental HEK293 cells lacking MrgX1 receptor | fluorescence ratio F(max-min)/F0 at 10 µM | Fluo-4 calcium fluorescence (FDSS); active compounds read high | shares compounds with MrgX1 antag | 4,000 compounds, 8.7% hits;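 active = calcium fluorescence ratio at least three times the spread of buffer wells, meaning a non-specific response in parental cells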
Of the large screens only hits and unclear results are named; the others gave an inactive call (follow-up assays come after a bar, where shown).

CCOc1ccc(CN(C)C(C)C(=O)NCCc2ccc(F)cc2)cc1 (configuration not stated)	none
CC(=O)Nc1ccc(NCN2C(=O)C3C4CCC(C4)C3C2=O)cc1 (configuration not stated)	none
CCOC(=O)CN(C)C(=O)CCc1nnc(-c2ccc(-c3ccccc3)cc2)o1	none
CCc1cc(=O)[nH]c(SCC(=O)NCc2ccc3c(c2)OCO3)n1	none
Cc1[nH]ccc(=O)c1OCc1c(Cl)cccc1Cl	MrgX1 antag -6.7 | MrgX1 ant reconf inactive | HEK293 Ca flux inactive | HEK293 Ca counter inactive | HEK293 Ca cntr2 inactive
Cc1ccc2[nH]c3c(NCc4ccccc4)ncnc3c2c1	MrgX1 antag -7.4 | MrgX1 ant reconf inactive | HEK293 Ca flux inactive | HEK293 Ca counter inactive | HEK293 Ca cntr2 inactive
Cc1ccc(S(=O)(=O)NC(=O)c2ccccc2)cc1C(C)C	MrgX1 antag -8.1 | MrgX1 ant reconf inactive | HEK293 Ca flux inactive | HEK293 Ca counter inactive | HEK293 Ca cntr2 inactive
Cc1cccc(-n2ncc3c(NCCc4ccc(S(N)(=O)=O)cc4)ncnc32)c1	MrgX1 antag -5.5 | MrgX1 ant reconf 82% | HEK293 Ca flux inactive | HEK293 Ca counter inactive | HEK293 Ca cntr2 inactive
CC(C)(NC(=O)N1CCOCC1)c1cccc(C(C)(C)NC(=O)N2CCOCC2)c1	none
CN(C)S(=O)(=O)c1ccc(C(=O)Nc2ccc(S(=O)(=O)NC3=NCCCCC3)cc2)cc1	MrgX1 antag -7.5 | MrgX1 ant reconf inactive | HEK293 Ca flux inactive | HEK293 Ca counter inactive | HEK293 Ca cntr2 inactive
NC(=O)Cn1nc([N+](=O)[O-])nc1Oc1ccccc1F	none
Cc1ccc(N2CN(Cc3ccco3)CNC2=S)c(C)c1	MrgX1 antag -6.25 | MrgX1 ant reconf inactive | HEK293 Ca flux inactive | HEK293 Ca counter inactive | HEK293 Ca cntr2 inactive
CN(C)c1ccc(C(=O)Nc2cc(C(F)(F)F)ccc2-n2cncn2)cc1	MrgX1 antag -11 | MrgX1 ant reconf inactive | HEK293 Ca flux inactive | HEK293 Ca counter inactive | HEK293 Ca cntr2 inactive
CC(C)COc1ccc(C(=O)CCN2CCCCC2)cc1	none
O=C(N/N=C/c1ccc(F)cc1)c1cc(-c2ccco2)nc2ccccc12	none
O=C(NC1CCCC1)C(c1ccc(Cl)cc1)N1CCc2ccccc21 (configuration not stated)	MrgX1 antag -4.8 | MrgX1 ant reconf inactive | HEK293 Ca flux inactive | HEK293 Ca counter inactive | HEK293 Ca cntr2 inactive
COC(=O)c1ccc(OC(=O)c2ccccc2F)cc1	none
CC(C)N1CCc2c(sc(NC(=O)c3ccc4ccccc4c3)c2C(N)=O)C1	none
CC(C)CNC(=O)c1cccc(NC(=O)Cc2ccc(Cl)cc2)c1	MrgX1 antag -5.52 | MrgX1 ant reconf inactive | HEK293 Ca flux inactive | HEK293 Ca counter inactive | HEK293 Ca cntr2 inactive
Cn1cccc1C1NC(=O)c2c(sc3c2CCC(C(C)(C)C)C3)N1 (configuration not stated)	none
Cc1[nH]c(=O)nc(SCc2ccc(Cl)c(Cl)c2)c1C#N	MrgX1 antag -7 | MrgX1 ant reconf inactive | HEK293 Ca flux inactive | HEK293 Ca counter inactive | HEK293 Ca cntr2 inactive
Nc1nonc1-c1nc2ccccc2n1CC(=O)N1CCCCC1	MrgX1 antag -5.4 | MrgX1 ant reconf inactive | HEK293 Ca flux inactive | HEK293 Ca counter inactive | HEK293 Ca cntr2 inactive
CCCCNc1nc(CC(C)=O)ns1	MrgX1 antag -6.57 | MrgX1 ant reconf inactive | HEK293 Ca flux inactive | HEK293 Ca counter inactive | HEK293 Ca cntr2 inactive
O=S(=O)(c1ccccc1)N1CCN(Cc2cccc(Cl)c2)CC1	MrgX1 antag -6.9 (no result: RGS4 block, RGS4 act) | MrgX1 ant reconf inactive | HEK293 Ca flux inactive | HEK293 Ca counter inactive | HEK293 Ca cntr2 inactive
Cc1oc(-c2ccc(Cl)cc2)cc1C(=O)/C(C#N)=C/Nc1ccccc1	none
CN1\C(=C/C=C/C=C/C=[N+](C)C)C(C)(C)c2ccccc21	none (no result: MrgX1 antag, MrgX1 PAM, MrgX1 agonist)
Cc1ccc(N=C2C(=O)Nc3ccc(Br)cc32)cc1	none
COc1ccccc1Nc1ccc(NC(=O)c2cccc([N+](=O)[O-])c2C)cc1	none
COc1ccc(N(CC(=O)NCCSCc2ccco2)S(=O)(=O)c2ccccc2)cc1Cl	none
CN=c1nc(-c2ccccc2)n(-c2ccccc2)s1	MrgX1 antag -4.9 (no result: RGS4 block, RGS4 act) | MrgX1 ant reconf inactive | HEK293 Ca flux inactive | HEK293 Ca counter inactive | HEK293 Ca cntr2 inactive
CCOC(=O)c1ccc(NC(=S)NCCc2ccccc2F)cc1	MrgX1 antag -6.2 | MrgX1 ant reconf 67% | HEK293 Ca flux inactive | HEK293 Ca counter inactive | HEK293 Ca cntr2 inactive
CN(Cc1cn(C)nc1-c1ccccc1F)CC1CCCCO1 (configuration not stated)	none
O=C(Nc1cccnc1)c1cc(-c2ccc(Br)cc2)on1	MrgX1 antag -8.7 | MrgX1 ant reconf inactive | HEK293 Ca flux inactive | HEK293 Ca counter inactive | HEK293 Ca cntr2 inactive
COC(=O)C1=NNC2(C)C(=O)N(c3ccc(C)cc3)C(=O)C12 (configuration not stated)	none
COc1ccc(NC(=O)CO/N=C2\CCCc3nonc32)cc1	none
CCOP(=O)(OCC)/C(C#N)=C/c1c[nH]c2ccccc12	none
Cc1ccc(NC(=O)/C=C/C(=O)O)c([N+](=O)[O-])c1	none
Cc1ccc(C(C)C)cc1OCC(=O)NNC(=O)Nc1ccccc1	none
CCOC(=O)Cc1csc(NS(=O)(=O)Cc2ccccc2)n1	MrgX1 antag -11.9 | MrgX1 ant reconf inactive | HEK293 Ca flux inactive | HEK293 Ca counter inactive | HEK293 Ca cntr2 inactive
CCCn1cc(SCC(=O)NCc2ccco2)c2ccccc21	MrgX1 antag -9.03 | MrgX1 ant reconf inactive | HEK293 Ca flux inactive | HEK293 Ca counter inactive | HEK293 Ca cntr2 inactive
CC(C)Sc1nc2c(c(=O)n1C)SC(C)C2 (configuration not stated)	MrgX1 antag -6.9 | MrgX1 ant reconf inactive | HEK293 Ca flux inactive | HEK293 Ca counter inactive | HEK293 Ca cntr2 inactive
COc1cccc(C(=O)Nc2cccnc2)c1	MrgX1 antag -5 | MrgX1 ant reconf inactive | HEK293 Ca flux inactive | HEK293 Ca counter inactive | HEK293 Ca cntr2 inactive
CCOCCCNC(=S)N1CCN(c2nc(-c3ccc(F)cc3)cs2)CC1	MrgX1 antag -6.4 | MrgX1 ant reconf 71% | HEK293 Ca flux inactive | HEK293 Ca counter inactive | HEK293 Ca cntr2 inactive
